Measured values reported in ChEMBL document CHEMBL4219052, “Synthesis and biological evaluation of 6-substituted-5-fluorouridine ProTides” (Bioorg Med Chem, 2018).
pEC50, pIC50, pKi: −log10 of the molar value.

Tests used:
HEL 92.1.7 = test: Cytotoxicity against human HEL 92.1.7 cells after 72 hrs by MTS assay; format: functional, cell-based; settings: HEL 92.1.7, 72 h
Procedure, shortened: (§1)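 Commercial screen: tumour cells seeded at 0.5 to 100 x 10³ cells/well the day before dosing, then exposed 72 h to compound in duplicate, 9 serial 3.16-fold dilutions from 198 µM top concentration. MTS added for a further 4 h at 37 °C, absorbance read; IC50 taken as 50% inhibition of viability by curve fitting.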

[1] = Cytotoxicity against African green monkey Vero cells measured after 3 days by CelltiterGlo luminescence assay; format: cell-based; settings: chlorocebus sabaeus
Procedure, shortened: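 Vero cells seeded and left overnight; growth medium then replaced by serial compound dilutions, added in triplicate; medium-only wells defined 0% cytotoxicity. On day 3 cells were lysed and ATP content measured by luciferase luminescence (CellTiter-Glo); CC50 obtained from a 4-PL curve fit.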

MV4-11 = test: Cytotoxicity against human MV411 cells after 72 hrs by MTS assay; format: functional, cell-based; settings: MV4-11, 72 h; procedure, shortened: as §1
[2] = Cytotoxicity against human Hs445 cells after 72 hrs by MTS assay; format: functional, cell-based; settings: Hs 445, 72 h; procedure, shortened: as §1
Chikungunya virus = test: Antiviral activity against Chikungunya virus infected in African green monkey Vero cells assessed as reduction in virus-induced cytopathic effect pretreated for 1 hr followed by viral infection measured after 3 days by crystal violet staining based assay; format: functional, organism-based
RL = test: Cytotoxicity against human RL cells after 72 hrs by MTS assay; format: functional, cell-based; procedure, shortened: as §1
MCF7 = test: Cytotoxicity against human MCF7 cells after 72 hrs by MTS assay; format: functional, cell-based; settings: MCF7, 72 h; procedure, shortened: as §1
SW-620 = test: Cytotoxicity against human SW620 cells after 72 hrs by MTS assay; format: functional, cell-based; settings: SW-620, 72 h; procedure, shortened: as §1
MIA PaCa-2 = test: Cytotoxicity against human MIAPaCa2 cells after 72 hrs by MTS assay; format: functional, cell-based; settings: MIA PaCa-2, 72 h; procedure, shortened: as §1
[3] = target: Orotidine 5'-phosphate decarboxylase (Methanobacterium thermoautotrophicum, UniProt O26232); test: Inhibition of Methanobacterium thermoautotrophicum ODCase; set-up: species or system Methanothermobacter thermautotrophicus
[4] = target: T1, Orotidine 5'-phosphate decarboxylase (Saccharomyces cerevisiae S288c, UniProt P03962); test: Inhibition of yeast ODCase
T1 sequence (P03962 whole entry): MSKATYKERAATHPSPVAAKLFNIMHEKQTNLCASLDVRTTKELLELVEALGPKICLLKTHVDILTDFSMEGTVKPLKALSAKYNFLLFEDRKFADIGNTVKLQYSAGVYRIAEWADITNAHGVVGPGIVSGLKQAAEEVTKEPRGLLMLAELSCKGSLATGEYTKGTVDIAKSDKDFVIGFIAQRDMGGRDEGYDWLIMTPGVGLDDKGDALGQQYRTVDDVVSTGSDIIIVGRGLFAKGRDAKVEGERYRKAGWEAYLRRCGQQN

[5] = Half life in acetone d6 at pH 7.6 Trizma buffer by 31P NMR analysis; format: physicochemical; settings: Trizma buffer with acetone-d6, pH 7.6
Procedure, shortened: (§2)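 ProTide (5.0 mg) dissolved in acetone-d6 (0.15 mL) plus Trizma buffer pH 7.6 (0.30 mL), treated with carboxypeptidase Y; conversion followed by ³¹P NMR over 14 h.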

Carboxypeptidase Y [6] = target: T2, Carboxypeptidase Y (Saccharomyces cerevisiae (strain ATCC 204508 / S288c) (Baker's yeast), UniProt P00729); test: Prodrug activation assessed as yeast carboxypeptidase Y mediated (2S)-2-((((2R,3S,4R,5R)-5-(6-azido-5-fluoro-2,4-dioxo-3,4-dihydropyrimidin-1(2H)-yl)-3,4-dihydroxytetrahydrofuran-2-yl)methoxy)(hydroxy)phosphorylamino)propanoic acid formation at pH 7.6 measured within 60 mins by 31P NMR analysis; settings: pH 7.6, 1 h; procedure, shortened: as §2
T2 sequence (P00729 whole entry): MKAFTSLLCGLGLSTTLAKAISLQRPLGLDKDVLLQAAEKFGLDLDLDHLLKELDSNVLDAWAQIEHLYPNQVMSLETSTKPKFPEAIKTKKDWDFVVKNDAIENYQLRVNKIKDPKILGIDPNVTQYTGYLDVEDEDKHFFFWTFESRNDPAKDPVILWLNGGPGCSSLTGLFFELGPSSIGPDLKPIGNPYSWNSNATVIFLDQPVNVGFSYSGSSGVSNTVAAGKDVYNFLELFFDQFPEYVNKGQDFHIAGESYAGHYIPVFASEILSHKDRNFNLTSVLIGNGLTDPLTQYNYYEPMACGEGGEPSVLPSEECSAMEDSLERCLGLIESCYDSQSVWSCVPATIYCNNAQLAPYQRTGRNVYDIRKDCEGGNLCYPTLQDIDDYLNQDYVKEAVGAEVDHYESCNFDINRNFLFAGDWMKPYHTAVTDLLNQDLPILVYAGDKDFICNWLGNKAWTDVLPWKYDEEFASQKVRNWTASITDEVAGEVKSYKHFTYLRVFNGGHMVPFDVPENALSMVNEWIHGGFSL

Carboxypeptidase Y [7] = target: T2, Carboxypeptidase Y; test: Prodrug activation assessed as yeast carboxypeptidase Y mediated (2S)-2-((((2R,3S,4R,5R)-5-(6-azido-5-fluoro-2,4-dioxo-3,4-dihydropyrimidin-1(2H)-yl)-3,4-dihydroxytetrahydrofuran-2-yl)methoxy)(phenoxy)phosphorylamino)propanoic acid formation at pH 7.6 measured within 10 mins by 31P NMR analysis; settings: pH 7.6, 10 min; procedure, shortened: as §2

Orotidine 5'-phosphate decarboxylase (Methanobacterium thermoautotrophicum, UniProt O26232), sequence (O26232 whole entry): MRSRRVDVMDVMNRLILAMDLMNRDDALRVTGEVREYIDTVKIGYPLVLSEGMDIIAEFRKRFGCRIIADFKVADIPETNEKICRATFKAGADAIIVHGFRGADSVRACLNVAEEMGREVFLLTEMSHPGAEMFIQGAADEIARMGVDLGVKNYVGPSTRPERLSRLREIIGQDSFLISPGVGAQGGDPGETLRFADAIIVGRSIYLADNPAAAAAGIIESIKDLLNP

SMILES	pIC50 (HEL 92.1.7)	CC50 at 72 h [1] [µM]	pIC50 (MV4-11)	pIC50 [2]	pEC50 (Chikungunya virus)	pIC50 (RL)	pIC50 (MCF7)	pIC50 (SW-620)	pIC50 (MIA PaCa-2)	pKi [3]	pKi [4]	half-life [5] [min]	Drug metabolism (Carboxypeptidase Y [6]) [ppm]	Drug metabolism (Carboxypeptidase Y [7]) [ppm]
Cc1c(F)c(=O)[nH]c(=O)n1[C@@H]1O[C@H](COP(=O)(N[C@@H](C)C(=O)OCc2ccccc2)Oc2cccc3ccccc23)[C@@H](O)[C@H]1O (some centres undefined)	< 4.30	> 200	< 4.30	< 4.30	< 3.70	< 4.30	< 4.30	< 4.30	< 4.30					
CCc1c(F)c(=O)[nH]c(=O)n1[C@@H]1O[C@H](CO)[C@@H](O)[C@H]1O	< 4.30	> 200		< 4.30	< 3.70	< 4.30	< 4.30	< 4.30						
O=c1[nH]c(=O)n([C@@H]2O[C@H](CO)[C@@H](O)[C@H]2O)c(I)c1F	7.00		7.40	6.42		7.00	6.17	6.30	7.70					
[N-]=[N+]=Nc1c(F)c(=O)[nH]c(=O)n1[C@@H]1O[C@H](CO)[C@@H](O)[C@H]1O	5.00	47	5.18	4.85	< 3.70	5.00	5.22	5.10	4.96					
C[C@H](NP(=O)(OC[C@H]1O[C@@H](n2c(I)c(F)c(=O)[nH]c2=O)[C@H](O)[C@@H]1O)Oc1cccc2ccccc12)C(=O)OCc1ccccc1 (some centres undefined)	6.40		7.10	6.15		6.40	5.41	6.28	6.20					
O=c1cnn([C@@H]2O[C@H](CO)[C@@H](O)[C@H]2O)c(=O)[nH]1 [6-AZAURIDINE]		> 10			6.33					4.96	7.19			
CCCCCCOC(=O)[C@H](C)NP(=O)(OC[C@H]1O[C@@H](n2c(N=[N+]=[N-])c(F)c(=O)[nH]c2=O)[C@H](O)[C@@H]1O)Oc1cccc2ccccc12 (some centres undefined)	5.00		5.21	5.22		5.05	4.51	4.68	4.62					
C[C@H](NP(=O)(O)OC[C@H]1O[C@@H](n2c(N=[N+]=[N-])c(F)c(=O)[nH]c2=O)[C@H](O)[C@@H]1O)C(=O)O												< 5	7.17	
C[C@H](NP(=O)(OC[C@H]1O[C@@H](n2c(N=[N+]=[N-])c(F)c(=O)[nH]c2=O)[C@H](O)[C@@H]1O)Oc1cccc2ccccc12)C(=O)OCc1ccccc1 (some centres undefined)	4.54	81.8	5.20	4.82	< 3.70	4.92	4.36	4.55	4.57					
C[C@H](NP(=O)(OC[C@H]1O[C@@H](n2c(N=[N+]=[N-])c(F)c(=O)[nH]c2=O)[C@H](O)[C@@H]1O)Oc1ccccc1)C(=O)O (some centres undefined)														4.68 to 4.87
C[C@H](NP(=O)(OC[C@H]1O[C@@H](n2c(N=[N+]=[N-])c(F)c(=O)[nH]c2=O)[C@H](O)[C@@H]1O)Oc1ccccc1)C(=O)OCc1ccccc1 (some centres undefined)	4.77		5.10	4.64		4.68	4.70	4.89	4.66					
